Consider two compounds from paper PMC9989235 (Iranian Journal of Medical Sciences, 2023).

The nature of test [1]: DPPH radical scavenging assay. To be noted: mean±SD. Summed up: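 Test compound in methanol at 50, 75 and 100 was added to 0.005% (w/v) DPPH in methanol. Incubation was 45 min at room temperature, with absorbance read at 517 nm against a blank. Inhibition (%) = [(controlA − sampleA)/[…]]×100, where the control held all reagents except the test compound. Triplicate runs; IC50 taken from a fitted line to the plot.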
For orientation: DPPH is a stable violet radical that fades when it is reduced.

The test system of test [2] is Giardia intestinalis. Description: In vitro bioassay of antigiardial activity. It counts as cell-based. To be noted: Giardia duodenalis, read-out: Antigiardial activity, IC50, Giardia intestinalis.
For test [3], the system named is selected bacteria strains. Put plainly: Disc diffusion method, overall statements on the selected bacteria strains. The test is classed as cell-based. To be noted: selected Gram-positive and Gram-negative strains, inhibition zones. Summed up:
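Clinical isolates from Kirkuk Hospital were cultured on agar in Petri dishes. Test compound was dissolved in DMSO at 60 µg/mL, with DMSO alone tested alongside. Plates were incubated 24 h at 37 °C, pH 7.4±0.2. Inhibition-zone diameter around the disc was scored: − none; + 10–15 mm; ++ 15–20 mm; +++ ≥20 mm.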
For orientation: A growth-free zone around the sample is the usual read-out of agar diffusion tests.

As to `O=C1O[C@H]([C@@H](O)CO)C(O)=C1O` [Ascorbic acid], the “DPPH radical scavenging, inhibition at 50 µg/mL” value in test [1] (compound concentration 50 µg/mL, 45 min, 517 nm) stood at 78.01±0.75%. Moreover, in test [1] (compound concentration 75 µg/mL, 45 min, 517 nm), the “DPPH radical scavenging, inhibition at 75 µg/mL” value is 81.01±0.85%. Further, the “DPPH radical scavenging, inhibition at 100 µg/mL” value in test [1] (compound concentration 100 µg/mL, 45 min, 517 nm) was determined as 84.21±0.41%.
In the case of `Cc1ncc([N+](=O)[O-])n1CCO` [Metronidazole], in test [1] (fitted line to a plot, triplicate), the “DPPH radical scavenging, IC50” value is recorded as “ns (No scavenging activity)”. The IC50 (in general, the concentration at which inhibition is half-maximal) in test [2] is 3.71 ± 0.27 µM. Also, the “antibacterial activity (in words)” value in test [3] is recorded as “no antibacterial activity”.
